Experimental data: ChEMBL document CHEMBL1145491, “Artemisinins inhibit Trypanosoma cruzi and Trypanosoma brucei rhodesiense in vitro growth” (Antimicrob Agents Chemother, 2007)

Assays:
[1] = test system: Trypanosoma brucei rhodesiense; assay: Growth inhibition of Trypanosoma brucei rhodesiense trypomastigotes after 72 hrs by Alamar blue assay; type: functional, organism-based
[2] = test system: Leishmania donovani; assay: Growth inhibition of Leishmania donovani promastigotes after 72 hrs by Alamar blue assay; type: functional, organism-based
In short: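 Parasites exposed to drug for 72 h; growth read as optical density at 600 nm against drug-free control cultures. Six drug concentrations per run, 2–5 independent runs; mean inhibition plotted against concentration, IC50 and IC90 by linear regression, reported in micromolar with standard errors of the means.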

[3] = test system: Trypanosoma cruzi; assay: Growth inhibition of Trypanosoma cruzi epimastigotes after 72 hrs by Alamar blue assay; type: functional, organism-based
[4] = test system: Trypanosoma cruzi; assay: Inhibition of ATPase in Trypanosoma cruzi at 1 uM in presence of calcium; parameters: scale not given: the % may be the effect or the level left
In short: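 T. cruzi membranes were isolated by a protocol adapted from Leishmania. It was started with 2 mM ATP, and released inorganic phosphate was measured colorimetrically.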

[5] = test system: Leishmania infantum; assay: Antiparasitic activity against Leishmania infantum promastigotes assessed as parasite killing at 1.4 to 382.9 uM; type: functional
[6] = test system: Leishmania major; assay: Antiparasitic activity against Leishmania major promastigotes assessed as parasite killing at 750 nM; type: functional
[7] = test system: Leishmania major; assay: Antiparasitic activity against Leishmania major amastigotes in macrophage assessed as parasite killing at 3 to 30 uM; type: functional
[8] = Growth inhibition of human U937 cells at 3 mM; type: cell-based, U-937
[9] = test system: Leishmania donovani; assay: Antiparasitic activity against Leishmania donovani in hamster assessed as reduction of spleen parasite burden at 50 mg/kg, po; type: functional; parameters: scale not given: the % may be the effect or the level left
[10] = test system: Leishmania donovani; assay: Antiparasitic activity against Leishmania donovani in hamster assessed as reduction of liver parasite burden at 25 mg/kg, po; type: functional; parameters: scale not given: the % may be the effect or the level left
[11] = test system: Leishmania donovani; assay: Antiparasitic activity against Leishmania donovani in hamster assessed as reduction of spleen parasite burden at 25 mg/kg, po; type: functional; parameters: scale not given: the % may be the effect or the level left
[12] = test system: Leishmania donovani; assay: Antiparasitic activity against Leishmania donovani in hamster assessed as reduction of liver parasite burden at 50 mg/kg, po; type: functional; parameters: scale not given: the % may be the effect or the level left

Row | Compound | IC50 [1] | IC90 [1] | IC50 [2] | IC50 [3] | IC90 [3] | Activity [4] | Activity [5] | Activity [6] | Activity [7] | inhibition at 3000 µM [8] | Activity [9] | Activity [10] | Activity [11] | Activity [12]
1 | C[C@@H]1O[C@@H](O[C@H]2C[C@@H](O)[C@]3(CO)[C@H]4[C@H](O)C[C@]5(C)[C@@H](C6=CC(=O)OC6)CC[C@]5(O)[C@@H]4CC[C@]3(O)C2)[C@H](O)[C@H](O)[C@H]1O [OUABAIN] | > 450 µM | 1180 µM | > 450 µM | > 450 µM | 953 µM | – | – | – | – | – | – | – | – | –
2 | C[C@H]1[C@H](N2CCS(=O)(=O)CC2)O[C@@H]2O[C@@]3(C)CC[C@H]4[C@H](C)CC[C@@H]1[C@@]24OO3 [ARTEMIFONE] | 22.5 µM | 44.8 µM | 12.9 µM | 23.3 µM | 50.5 µM | – | – | – | – | – | – | – | – | –
3 | COc1ccc2[nH]c([S+]([O-])Cc3ncc(C)c(OC)c3C)nc2c1 (centres undefined) [OMEPRAZOLE] | 177 µM | 509 µM | 340 µM | 178 µM | 526 µM | – | – | – | – | – | – | – | – | –
4 | N=C(N)c1ccc(OCCCCCOc2ccc(C(=N)N)cc2)cc1 [PENTAMIDINE] | 1.2 µM | 3.7 µM | 1 µM | 1.1 µM | 4.4 µM | – | – | – | – | – | – | – | – | –
5 | C[C@@H]1CC[C@H]2[C@@H](C)C(=O)O[C@@H]3O[C@@]4(C)CC[C@@H]1[C@]32OO4 [ARTEMISININ] | 20.4 µM | 49.1 µM | 30.8 µM | 13.4 µM | 46.5 µM | 24.9% | 50% | 50% | 50% | < 5% | – | – | – | –
6 | C[C@H]1[C@@H](O)O[C@@H]2O[C@@]3(C)CC[C@H]4[C@H](C)CC[C@@H]1[C@@]24OO3 [ARTENIMOL] | 24.6 µM | 49.6 µM | – | 12.8 µM | 49.2 µM | – | – | – | – | – | 75% | 75% | 75% | 75%
7 | C/C=C(/C)C(=O)O[C@H]1C(C)=C2[C@H]([C@@H]1OC(=O)CCCCCCC)[C@@](C)(OC(C)=O)C[C@H](OC(=O)CCC)[C@@]1(O)[C@H]2OC(=O)[C@@]1(C)O [THAPSIGARGIN] | 30.1 µM | 71.9 µM | 28.1 µM | 33.9 µM | 78.1 µM | 25.8% | – | – | – | – | – | – | – | –
8 | C[C@@H]1[C@H](O)[C@@H](C)/C=C/C=C/C=C/C=C/C=C/C=C/C=C/[C@H](O[C@@H]2O[C@H](C)[C@@H](O)[C@H](N)[C@@H]2O)C[C@@H]2O[C@](O)(C[C@@H](O)C[C@@H](O)[C@H](O)CC[C@@H](O)C[C@@H](O)CC(=O)O[C@H]1C)C[C@H](O)[C@H]2C(=O)O [AMPHOTERICIN B] | 2.8 µM | 11.9 µM | 2.8 µM | 6.5 µM | 19.6 µM | – | – | – | – | – | – | – | – | –
